ChEMBL document CHEMBL1122007, “A comparison of the inhibition of growth of methotrexate-resistant and -sensitive leukemia cells in culture by triazines. Evidence for a new mechanism of cell resistance to methotrexate” (1982)

Tested on: L5178Y
Assay: Compound was tested in vitro for concentration required to decrease 50% growth rate of murine leukemia L5178Y/R cell culture
Type: functional, Mus musculus
Method in brief: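 Seeded at 4.0-6.0 × 10^4 cells/mL in duplicate. Drug added 1:10, at least eight concentrations, for 48 h of continuous exposure under 5% CO2. Cells counted by Coulter counter. ID50 is the concentration that halves the growth rate (doubles the generation time), read from the dose-response curve.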

| Compound | Log 1/C |
| --- | --- |
| CN(C)C(=O)c1cccc(COc2ccc(N3C(N)=NC(N)=NC3(C)C)cc2Cl)c1 | 5.4 |
| CC1(C)N=C(N)N=C(N)N1c1cccc([N+](=O)[O-])c1 | 5.03 |
| CC1(C)N=C(N)N=C(N)N1c1cccc(F)c1 | 5.24 |
| CC1(C)N=C(N)N=C(N)N1c1cccc(CSc2ccccc2)c1 | 6.2 |
| Cc1cccc(OCc2cccc(N3C(N)=NC(N)=NC3(C)C)c2)c1 | 5.59 |
| CC1(C)N=C(N)N=C(N)N1c1cccc(OCCCCOc2ccccc2)c1 | 5.3 |
| CC1(C)N=C(N)N=C(N)N1c1cccc(OCCOc2cccc(C(F)(F)F)c2)c1 | 5.85 |
| CC1(C)N=C(N)N=C(N)N1c1cccc(COc2cccc(NC(N)=O)c2)c1 | 4.74 |
| CC1(C)N=C(N)N=C(N)N1c1cccc(COc2cccc(Cl)c2)c1 | 5.93 |
| CC(=O)Nc1cccc(OCc2cccc(N3C(N)=NC(N)=NC3(C)C)c2)c1 | 4.95 |
| CCCCCCCCCCCCCOc1cccc(N2C(N)=NC(N)=NC2(C)C)c1 | 6.52 |
| CCCCCCCCCOc1cccc(N2C(N)=NC(N)=NC2(C)C)c1 | 6.57 |
| COc1cccc(OCc2cccc(N3C(N)=NC(N)=NC3(C)C)c2)c1 | 5.36 |
| CCCCCCCCCCCCCCOc1cccc(N2C(N)=NC(N)=NC2(C)C)c1 | 6.49 |
| CC1(C)N=C(N)N=C(N)N1c1cccc(OCCOc2ccccc2)c1 | 5.02 |
| CC1(C)N=C(N)N=C(N)N1c1cccc(OCc2ccccc2)c1 | 5.19 |
| CC(C)c1cccc(OCc2cccc(N3C(N)=NC(N)=NC3(C)C)c2)c1 | 5.87 |
| CC(C)(C)c1cccc(OCc2cccc(N3C(N)=NC(N)=NC3(C)C)c2)c1 | 6.08 |
| CC1(C)N=C(N)N=C(N)N1c1cccc(COc2cccc(NC(=N)S)c2)c1 | 4.01 |

| Compound | Log 1/C |
| --- | --- |
| CCCCCCc1cccc(N2C(N)=NC(N)=NC2(C)C)c1 | 6.39 |
| CCc1cccc(OCc2cccc(N3C(N)=NC(N)=NC3(C)C)c2)c1 | 5.74 |
| CC1(C)N=C(N)N=C(N)N1c1cccc(COc2ccccc2)c1 | 5.67 |
| Cc1cccc(N2C(N)=NC(N)=NC2(C)C)c1 | 4.97 |
| CCCCOc1cccc(N2C(N)=NC(N)=NC2(C)C)c1 | 5.95 |
| CC1(C)N=C(N)N=C(N)N1c1cccc(COc2cccc(CO)c2)c1 | 4.77 |
| CC1(C)N=C(N)N=C(N)N1c1cccc(OCc2ccc(Cl)c(Cl)c2)c1 | 5.8 |
| CC1(C)N=C(N)N=C(N)N1c1cccc(I)c1 | 5.91 |
| CC1(C)N=C(N)N=C(N)N1c1cccc(CNc2cc(C(N)=O)cc(C(N)=O)c2)c1 | 3.79 |
| CN(Cc1cnc2nc(N)nc(N)c2n1)c1ccc(C(=O)N[C@@H](CCC(=O)O)C(=O)O)cc1 [METHOTREXATE] | 2.9 |
| CC(=O)c1cccc(N2C(N)=NC(N)=NC2(C)C)c1 | 4.56 |
| CCCCCCCCCCCCOc1cccc(N2C(N)=NC(N)=NC2(C)C)c1 | 6.24 |
| CC(C)(C)c1cccc(N2C(N)=NC(N)=NC2(C)C)c1 | 6.03 |
| CC1(C)N=C(N)N=C(N)N1c1cccc(Br)c1 | 5.9 |
| CCCCCCCCCCCOc1cccc(N2C(N)=NC(N)=NC2(C)C)c1 | 6.38 |
| CC1(C)N=C(N)N=C(N)N1c1cccc(C(O)c2ccccc2)c1 (configuration not stated) | 4.17 |
| CC1(C)N=C(N)N=C(N)N1c1cccc(OCCCCOc2cccc(C(F)(F)F)c2)c1 | 6.28 |
| CC1(C)N=C(N)N=C(N)N1c1cccc(COc2cccc(C#N)c2)c1 | 5.25 |
